In ChEMBL document CHEMBL1137336, “Structure-function correlation of chloroquine and analogues as transgene expression enhancers in nonviral gene delivery” (J Med Chem, 2006) one finds Activity and Drug uptake data, which are given here for 12 compounds.

The source made the active and inactive calls. The rule behind the calls is not given here.

The test system of data set [1] is HeLa. Nature of the data set: Viability of human HeLa cells at 200 uM. The format is functional. In outline: (§1)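 Cells plated at 5 × 10⁴/well 24 h ahead and rinsed with PBS. CDP/pGL3-CV polyplexes (1 µg DNA, charge ratio 5 +/-) applied in Opti-MEM with compound for 4 h at 37 °C, 5% CO₂, then medium replaced. After another 44 h, lysates assayed for luciferase in duplicate, expressed as RLU/mg protein. Viability taken as total lysate protein by modified Lowry (DC) assay, normalized to cells transfected with naked DNA.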

Data set [2] relates to HepG2. As to the kind of experiment: Uptake of CDP/plasmid pGL3-CV polyplexes in HepG2 cells after 2 hrs. As to conditions: human, hepg2, 2 h. The class given is ADME, cell-based.
The test system of data set [3] is HepG2. Nature of the data set: Uptake of CDP/plasmid pGL3-CV polyplexes in HepG2 cells after 30 mins. The class given is ADME, cell-based. As to conditions: human, hepg2, 0.5 h.
Data set [4] relates to HeLa. As to the kind of experiment: Transfection of CDP/plasmid pGL3-CV in HeLa cells at 200 uM after 48 hrs by luciferase assay. The format is functional, Homo sapiens. In outline:
as §1

For data set [5], the system named is HepG2. As to the kind of experiment: Transfection of CDP/plasmid pGL3-CV in HepG2 cells at 200 uM after 48 hrs by luciferase assay. The format is functional, Homo sapiens. The procedure, abridged:
as §1

Data set [6] relates to HepG2. Nature of the data set: Viability of human HepG2 cells at 200 uM. The class given is functional. In outline: as §1
The test system of data set [7] is Nucleic Acid. Nature of the data set: Displacement of plasmid pGL3-CV from CDP/plasmid pGL3-CV polyplexes at 20 mM. The class given is nucleic-acid assay. In outline:
(§2)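 pGL3-CV (2 µg, 0.6 pmol) complexed with CDP (24 µg, 4 nmol), diluted in PBS and held 30 min at 25 °C. Mixed with compound for a further 30 min at 25 °C, then passed through a 100 nm membrane presoaked with matching compound concentration. Free DNA in filtrate measured by DAPI fluorescence (ex 350/em 465 nm). % released = (If−I0)/(It−I0)×100.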

The subject of data set [8] is Nucleic Acid. As to the kind of experiment: Binding affinity to plasmid pGL3-CV assessed as retardation of movement in gel at 10 mM. The format is nucleic-acid assay. In outline: (§3)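 pGL3-CV plasmid mixed with compound across 0.1-10 mM, each solution held ~10 min, then loading buffer and Borax buffer (0.025 M, pH 8.4) added. Run on 0.5% agarose gel containing ethidium bromide in TAE (40 mM Tris-acetate, 1 mM EDTA). Mobility compared with untreated plasmid.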

The test system of data set [9] is HepG2. Nature of the data set: Uptake in human HepG2 cells at 100 uM after 30 mins. The class given is ADME, cell-based. As to conditions: hepg2, 0.5 h. The procedure, abridged:
(§4)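 HepG2 cells (2 × 10⁶) incubated at 37 °C in Opti-MEM (pH 7.4) with 100 µM compound, with or without CDP/pDNA (20 nmol/3 pmol). At set times, washed with cold PBS with and then without compound, lysed, and diluted in 0.1 N NaOH. Fluorescence read at ex 360/em 465 nm, converted by standard curve, and cellular concentration calculated assuming a cell volume of 3 × 10⁻⁶ µL.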

For data set [10], the system named is Nucleic Acid. Nature of the data set: Displacement of plasmid pGL3-CV from CDP/plasmid pGL3-CV polyplexes at 500 uM. The format is nucleic-acid assay. In outline:
as §2

Data set [11] relates to HepG2. Nature of the data set: Uptake in human HepG2 cells after 4 hrs in presence of CDP/plasmid pGL3-CV polyplexes. The format is ADME, cell-based. As to conditions: hepg2, 4 h. In outline:
as §4

In data set [12] the test system is Nucleic Acid. As to the kind of experiment: Exclusion of picogreen dye from plasmid pGL3-CV at 4 mM. The format is nucleic-acid assay. In outline: (§5)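 CDP/pGL3-CV polyplexes diluted 2.5× in water, then mixed 1:1 with compound at twice the final concentration. Incubated 5 min at room temperature, then combined with an equal volume of PicoGreen diluted 200× in 10 mM HEPES. Fluorescence read at ex 488/em 535 nm; exclusion taken as loss of dye fluorescence.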

Data set [13] has as its system Nucleic Acid. As to the kind of experiment: Exclusion of picogreen dye from plasmid pGL3-CV at 0.5 mM. The class given is nucleic-acid assay. In outline: as §5
Data set [14] deals with Nucleic Acid. Nature of the data set: Transcription of plasmid pGL3-CV upto 2.5 mM relative to control. The class given is nucleic-acid assay.
For data set [15], the system named is Nucleic Acid. Nature of the data set: Exclusion of picogreen dye from plasmid pGL3-CV at 1 mM. The class given is nucleic-acid assay. The procedure, abridged:
as §5

Data set [16] deals with HepG2. As to the kind of experiment: Viability of human HepG2 cells at 20 uM. The class given is functional. In outline:
as §1

The test system of data set [17] is HepG2. As to the kind of experiment: Transfection of CDP/plasmid pGL3-CV in HepG2 cells at 20 uM after 48 hrs by luciferase assay. The format is functional, Homo sapiens. In outline:
as §1

The test system of data set [18] is Nucleic Acid. Nature of the data set: Displacement of plasmid pGL3-CV from CDP/plasmid pGL3-CV polyplexes at 2.5 mM. The format is nucleic-acid assay. The procedure, abridged:
as §2

Data set [19] relates to Nucleic Acid. Nature of the data set: Displacement of plasmid pGL3-CV from CDP/plasmid pGL3-CV polyplexes at 5 to 20 mM. The format is nucleic-acid assay. In outline:
as §2

Data set [20] relates to HepG2. As to the kind of experiment: Transfection of CDP/plasmid pGL3-CV in HepG2 cells at 150 uM after 48 hrs by luciferase assay. The format is functional, Homo sapiens. The procedure, abridged:
as §1

Data set [21] concerns HepG2. As to the kind of experiment: Viability of human HepG2 cells at 150 uM. The format is functional. The procedure, abridged: as §1
The subject of data set [22] is Nucleic Acid. As to the kind of experiment: Binding affinity to plasmid pGL3-CV assessed as retardation of movement in gel at 1 mM. The format is nucleic-acid assay. The procedure, abridged: as §3
Data set [23] concerns HepG2. Nature of the data set: Uptake in human HepG2 cells at 100 uM after 4 hrs. As to conditions: hepg2, 4 h. The format is ADME, cell-based. In outline: as §4
For data set [24], the system named is Nucleic Acid. As to the kind of experiment: Binding affinity to plasmid pGL3-CV assessed as retardation of movement in gel at 100 uM. The class given is nucleic-acid assay. The procedure, abridged: as §3
Data set [25] concerns HepG2. As to the kind of experiment: Viability of human HepG2 cells at 100 uM. The format is functional. In outline: as §1
In data set [26] the test system is HepG2. As to the kind of experiment: Transfection of CDP/plasmid pGL3-CV in HepG2 cells at 100 uM after 48 hrs by luciferase assay. The class given is functional, Homo sapiens. In outline:
as §1

Turning to `CCN(CC)CCCC(C)Nc1ccncc1` (configuration not stated), the Activity is on record as 101% with HeLa [1]; 76.2% in the data set with HepG2 [2]; 12.8% in the data set on HepG2 [3]; 82000 RLU/mg in the data set on HeLa [4]; 6400000 RLU/mg in the data set on HepG2 [5]; 85% with HepG2 [6].
With `CCN(CC)CCCC(C)Nc1ccnc2cc(C(F)(F)F)ccc12` (configuration not stated), the Activity in the data set on Nucleic Acid [7] is 70%; in the data set on HeLa [1], 83%; in the data set with Nucleic Acid [10], 40%; with Nucleic Acid [12], 100%; with Nucleic Acid [13], 30%; in the data set on Nucleic Acid [14], 75%. In addition, the Activity amounted to 6700000 RLU/mg in the data set on HeLa [4], 30% in the data set with Nucleic Acid [15], 170000000 RLU/mg in the data set on HepG2 [5] and 61% in the data set with HepG2 [6]. Further, in the data set on Nucleic Acid [8], the outcome was Active. Also, the Drug uptake in the data set on HepG2 [9] amounted to 11 mM; in the data set with HepG2 [11] it was 13 mM.
With `CCN(CC)CCCC(C)Nc1c2ccc(Cl)cc2nc2ccc(OC)cc12` (configuration not stated) [QUINACRINE], the results for the Activity with HepG2 [16] and in the data set on HepG2 [17] were 57% and 25000000 RLU/mg, respectively.
Consider `CC(C)NCCNCCNc1ccnc2cc(Cl)ccc12`, for which the figures for the Activity in the data set with Nucleic Acid [14], with HepG2 [5] and in the data set on HepG2 [6] were 75%, 22000000 RLU/mg and 74%, respectively.
For the compound `CCN(CC)CCCC(C)Nc1ccnc2ccccc12` (configuration not stated), the Activity with Nucleic Acid [18] is under 3%; in the data set with HepG2 [2], 75.5%; in the data set on Nucleic Acid [19], 10%; in the data set with HepG2 [3] it was 18.8%; in the data set with Nucleic Acid [14], 75%; in the data set with HepG2 [5] it was 2700000 RLU/mg. In the data set on HepG2 [6], this compound returned an Activity of 100%. Also, the Drug uptake in the data set with HepG2 [11] was 2 mM.
Turning to `CC(C)CCCC(C)Nc1ccnc2cc(Cl)ccc12` (configuration not stated), the Activity in the data set with HepG2 [20] came out at 4700000 RLU/mg; in the data set with Nucleic Acid [14], 75%; in the data set on HepG2 [21] it was 89%.
Turning to `NCCN(CCN)CCNc1ccnc2cc(Cl)ccc12`, the Activity is 25000000 RLU/mg in the data set with HepG2 [20], 75% in the data set on Nucleic Acid [14] and 83% in the data set with HepG2 [21].
Turning to `CCN(CC)CCCC(C)Nc1ccnc2cc(Cl)ccc12` (configuration not stated) [CHLOROQUINE], the Activity in the data set on Nucleic Acid [7] was determined as 50%; with HeLa [1], 82%; in the data set with Nucleic Acid [10], 10%; in the data set with HepG2 [2], 67.7%; with HepG2 [3] it was 11.9%; in the data set on Nucleic Acid [13] it was 23%. The Activity in the data set with Nucleic Acid [14] worked out at 75%; in the data set with HeLa [4], 4300000 RLU/mg; in the data set with Nucleic Acid [15] it was 23%; in the data set on HepG2 [5] it was 16000000 RLU/mg; with HepG2 [6], 60%. In addition, the result in the data set with Nucleic Acid [22] and in the data set on Nucleic Acid [24] was inactive. The Drug uptake in the data set on HepG2 [11] came out at 13 mM; in the data set on HepG2 [23], 12 mM.
Turning to `NCCCN1CCN(CCCNc2ccnc3cc(Cl)ccc23)CC1`, the Activity was determined as 74% with HepG2 [25], 20000000 RLU/mg in the data set on HepG2 [26] and 75% with Nucleic Acid [14].
In the case of `CCN(CC)CCOc1ccnc2cc(Cl)ccc12`, the Activity in the data set on HeLa [1] is 92%; with Nucleic Acid [13], 17%; in the data set with Nucleic Acid [14], 75%; with HeLa [4] it was 230000 RLU/mg; in the data set with Nucleic Acid [15] it was 17%.
Consider `CC(Nc1ccnc2cc(Cl)ccc12)C(=O)O` (configuration not stated), for which the Activity in the data set with HepG2 [20] came out at 4300000 RLU/mg; in the data set on Nucleic Acid [14] it was 75%; in the data set with HepG2 [21], 84%.
The matching figures for `CN(C)CCNc1ccnc2cc(Cl)ccc12`: 25000000 RLU/mg, 75% and 64%.
